Measurements from publication PMC5198968 (Cancer Science, 2016).
“Also recorded” adds a separate entry of the source.

What was measured:
[1] = Pharmacokinetics in plasma and urine; type: in vivo, human; conditions: for half-life: human, plasma, oral, t ½,ss, gMean (gCV%)
How it was run: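 Oral dosing twice daily, at 100, 150 or 200 mg depending on group. Blood was drawn predose and 1, 2, 3, 4, 6, 8, 10 and 24 h postdose on cycle 1 day 15, plus predose and 2 h postdose on cycle 2 days 1 and 15. Urine was collected over 24 h on cycle 1 day 15 and stored at −20°C or below. Analysis was by LC-MS/MS, with non-compartmental parameters, in treated patients with an evaluable PK end-point.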

[2] = system: Japanese patients with advanced hepatocellular carcinoma; test: Phase I dose escalation: dose-limiting toxicities and maximum tolerated dose; type: in vivo, human
How it was run: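 Doses started at 150 mg b.i.d. (group I) or 100 mg b.i.d. (group II) and escalated to 200 mg, with 3–9 patients per level. DLTs were drug-related AEs in cycle 1: grade 4 neutropenia lasting ≥8 days, febrile neutropenia or thrombocytopenia, most non-hematological grade ≥3 events, or defined liver-enzyme or bilirubin rises. Escalation required DLT incidence <33.3% (0/3, 1/6, 2/9). Twelve patients were added at the MTD.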

[3] = system: patients with advanced solid tumors; conditions: phase I studies in advanced solid tumors; cited from earlier work
[4] = system: Japanese patients with advanced hepatocellular carcinoma; test: Efficacy: tumor response; type: in vivo, human
[5] = dose-normalized AUC at steady state
[6] = 200 mg b.i.d., expansion cohort

## COC(=O)c1ccc2c(c1)NC(=O)/C2=C(\Nc1ccc(N(C)C(=O)CN2CCN(C)CC2)cc1)c1ccccc1 [nintedanib]
[1]; after multiple oral dose administration at steady state
  Time at which plasma concentrations reached their maximum: 3 to 4 h
[1]; days 1–22 of cycle 1
  Correlation between nintedanib exposure (AUCτ,ss,norm) and AST or ALT levels: no clear correlation
[1]; [5]
  Increase in AUCτ,ss,norm, Child–Pugh score 7 versus score 5 or 6: 37%
  Increase in AUCτ,ss,norm, group II versus group I: 26%
[1]; 100 mg, Group II (moderate liver impairment), 100 mg b.i.d., n = 2, steady state
  half-life: 41.6 h
[1]; 150 mg, Group I (mild liver impairment), 150 mg b.i.d., n = 3, steady state
  half-life: 23.6 h
[1]; 150 mg, Group II (moderate liver impairment), 150 mg b.i.d., n = 3, steady state
  half-life: 14.6 h
[1]; 200 mg, Group I (mild liver impairment), 200 mg b.i.d., n = 9, steady state
  half-life: 16.6 h
[1]; 200 mg, Group II (moderate liver impairment), 200 mg b.i.d. (n = 7), steady state
  half-life: 17.7 h
[1]; over 24 hours after dosing at steady state
  Administered dose recovered in the urine: 0.49–0.66%
[1]; two patients in group I, 200 mg b.i.d. cohort
  AUCτ,ss of individual patients with high exposure: 5700 ng·h/mL
[2]; [6]
  DLT of grade 3 diarrhea: one patient in group I
  DLT of grade 3 drug-induced liver injury: one patient in each group
[2]; 200 mg b.i.d., including expansion cohort, of 19 patients
  Patients who experienced a DLT: three
[2]; both groups (mild and moderate liver impairment), oral, 28-day cycles
  Maximum tolerated dose (MTD): 200 mg b.i.d.
[2]; group I (150, 200 mg b.i.d.) and group II (100, 150, 200 mg b.i.d.), dose escalation
  DLT during the MTD period (cycle 1): No dose‐limiting toxicities were reported; also recorded: No patient experienced a DLT
[3]
  Primary DLT: elevated liver enzymes
[4]; both groups
  Objective tumor response (RECIST 1.0, investigator assessment): no complete or partial responses
[4]; group I (12 patients; 10 treated at the MTD)
  Stable disease: 75.0%
[4]; group I, nine patients (56.3%) evaluable
  Patients with response by AFP (decline from baseline of >20% in AFP levels): three
[4]; group I, of 16 patients
  Patients who had progressed at the time of analysis: 15 patients
[4]; group I, overall, 95% CI 1.05–5.52
  Median time to progression (TTP): 2.8 months
[4]; group I, prior sorafenib treatment, 95% CI 1.05–5.68
  Median time to progression (TTP): 2.8 months
[4]; group I, treated at the MTD of 200 mg b.i.d., 95% CI 1.05–5.52
  Median time to progression (TTP): 2.8 months
[4]; group II, all patients
  Patients who had progressed at the time of analysis: 14 patients
[4]; group II, nine patients (64.3%) evaluable
  Patients with response by AFP: three
[4]; group II, overall, 95% CI 0.95–6.70
  Median time to progression (TTP): 3.2 months
[4]; group II, prior sorafenib treatment, 95% CI 0.95–6.70
  Median time to progression (TTP): 2.8 months
[4]; group II, treated at the MTD of 200 mg b.i.d., 95% CI 0.95–5.62
  Median time to progression (TTP): 2.8 months
[4]; one patient of group I, after 1 month of nintedanib treatment
  Computed tomography finding in metastatic lymph node lesions: tumor necrosis
[4]; patients in each group
  Stable disease: > 75%
